# Active and inactive are the calls of the source.
# Assays:
# [1] = Drug uptake in BALB/c mouse cortical convoluted tubule epithelial cells at 100 ug, iv after 4 hrs by avidin-peroxidase/HE staining based assay; assay type: ADME, organism-based, Epithelial cell; details: in vivo
# [2] = Drug uptake in BALB/c mouse liver at 100 ug, iv after 4 hrs by avidin-peroxidase/HE staining based assay; assay type: ADME, organism-based; details: in vivo
# [3] = Drug uptake in BALB/c mouse kidney deep medulla at 100 ug, iv after 4 hrs by avidin-peroxidase/HE staining based assay; assay type: ADME, organism-based; details: in vivo
# [4] = Drug uptake in BALB/c mouse kupffer cells at 100 ug, iv after 4 hrs by avidin-peroxidase/HE staining based assay; assay type: ADME, organism-based; details: in vivo
# [5] = Drug uptake in BALB/c mouse kidney deep medulla epithelial cells at 100 ug, iv after 4 hrs by avidin-peroxidase/HE staining based assay; assay type: ADME, organism-based, Epithelial cell; details: in vivo
# Bacillus anthracis [6] = experiment: Bactericidal activity against germinating spore form of Bacillus anthracis at 5 ug/ml; assay type: functional
# [7] = Drug uptake in BALB/c mouse kidney cortex at 100 ug, iv after 4 hrs by avidin-peroxidase/HE staining based assay; assay type: ADME, organism-based; details: in vivo
# Bacillus anthracis [8] = experiment: In vivo bactericidal activity against encapsulated Bacillus anthracis 9602P spores infected in mouse assessed as increase in time of survival at 20 ug/ml, sc administered for 15 mins to 48 hrs post infection measured for 15 days post dose; assay type: functional, organism-based
# Bacillus anthracis [9] = experiment: In vivo bactericidal activity against encapsulated Bacillus anthracis 9602P spores infected in mouse assessed as increase in time of survival at 20 ug/ml, administered intranasally for 15 mins to 48 hrs post infection measured for 15 days post dose; assay type: functional, organism-based
# Bacillus anthracis [10] = experiment: Bactericidal activity against germinated spore form of Bacillus anthracis 9602P assessed as colony forming units after 30 mins; assay type: functional; details: 0.5 h
# Bacillus anthracis [11] = experiment: Bactericidal activity against encapsulated Bacillus anthracis 9602P assessed as reduction in colony forming units after 30 mins; assay type: functional; details: 0.5 h
# Bacillus anthracis [12] = experiment: Time required for 50 % bactericidal activity against encapsulated Bacillus anthracis 9602P at 20 ug/ml; assay type: functional
# Bacillus anthracis [13] = experiment: Time required for 50 % bactericidal activity against germinating spore form of Bacillus anthracis 9602P at 20 ug/ml; assay type: functional
# Bacillus anthracis [14] = experiment: Time required for 50 % bactericidal activity against nonencapsulated Bacillus anthracis 9602PR at 20 ug/ml; assay type: functional
# Bacillus anthracis [15] = experiment: Bactericidal activity against nonencapsulated Bacillus anthracis 9602PR assessed as reduction in colony forming units after 30 mins; assay type: functional; details: 0.5 h
# [16] = Stability assessed as trypsin (unknown origin)-mediated compound degradation up to 3 mins by HPLC analysis; assay type: ADME; details: human, 0.05 h
# [17] = Stability assessed as chymotrypsin(unknown origin)-mediated compound degradation up to 3 mins by HPLC analysis; assay type: ADME; details: human, 0.05 h
# [18] = Stability assessed as Streptomyces griseus pronase E-mediated compound degradation up to 3 mins by HPLC analysis; assay type: ADME; details: 0.05 h
# [19] = Drug uptake in BALB/c mouse kidney cortex at 100 ug/ml, iv after 4 to 48 hrs by high resolution beta radiometric imaging analysis; assay type: ADME, organism-based; details: in vivo
# Summary of the method: (§1)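 BALB/c mice got 100 μg (5 μCi) tritiated compound iv in PBS. At 4, 30 and 48 h the mice were anaesthetised with halothane and frozen in isopentane/dry ice at −80 °C. Whole-body sagittal cryosections (20 μm, cut at −25 °C) were exposed 40 h on a β-imager. Counts per mm2 were read by image analysis, with a muscle-area detection threshold. Values are mean ± SD of 2–6 determinations.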
# [20] = Drug uptake in BALB/c mouse kidney cortex at 20 ug/ml, administered intranasally after 4 to 48 hrs by high resolution beta radiometric imaging analysis relative to iv dosing; assay type: ADME, organism-based; details: in vivo, inhaled_or_intranasal
# Summary of the method: (§2)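 BALB/c mice got 20 μg (5 μCi) tritiated compound intranasally. At 4, 30 and 48 h they were anaesthetised with halothane and frozen at −80 °C. Whole-body 20 μm sagittal cryosections were exposed 40 h on a high-resolution β-imager. Regional radioactivity was quantified as counts per mm2 per 40 h by image analysis.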
# [21] = Drug uptake in BALB/c mouse nasopharyngeal duct at 20 ug/ml, administered intranasally at 4 hrs post dose by high resolution beta radiometric imaging analysis; assay type: ADME; details: in vivo, inhaled_or_intranasal; summary of the method: as §2
# [22] = Cytotoxicity against mouse RAW264.7 cells assessed as reduction in cell viability after 4 hrs by MTT assay; assay type: toxicity; details: read-out: LC50
# Summary of the method: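 RAW 264.7 murine macrophages (2 × 10^5 cells per well) were incubated with increasing compound concentrations for 4 h. Viability was read by MTT assay. The dose causing 50% cell lethality was reported as mean ± SEM, n = 3.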
# [23] = Terminal half life in BALB/c mouse at 100ug, iv as bolus administration by liquid scintillation counting; assay type: ADME, organism-based; details: in vivo
# Summary of the method: (§3)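 Conscious BALB/c mice got one iv bolus of [3H]-labelled oligourea (0.5 × 10^6 cpm per 100 μg, 5.8 × 10−2 μmol) in PBS. Blood (10–20 μL) was drawn from the retro-orbital sinus at 0.6, 2, 3.5, 5.5, 8.7, 15 and 240 min and counted by liquid scintillation. PK was fitted by a two-compartment iv bolus model; n = 2 mice.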
# [24] = Drug uptake in BALB/c mouse lungs at 20 ug/ml, administered intranasally up to 4 hrs by high resolution beta radiometric imaging analysis; assay type: ADME, Lung; details: in vivo, inhaled_or_intranasal; summary of the method: as §2
# [25] = Primary phase half life in BALB/c mouse at 100ug, iv as bolus administration by liquid scintillation counting; assay type: ADME, organism-based; details: in vivo; summary of the method: as §3
# [26] = Drug excretion in BALB/c mouse urine at 20 ug/ml, administered intranasally after 6 hrs by high resolution beta radiometric imaging analysis; assay type: ADME; details: in vivo, inhaled_or_intranasal
# [27] = Stability assessed as chymotrypsin(unknown origin)-mediated compound degradation after 24 hrs by HPLC analysis; assay type: ADME; details: human
# [28] = Selectivity index, ratio of HD100 for sheep RBC to MIC for Staphylococcus aureus ATCC 25923
# Bacillus anthracis [29] = experiment: Time required for 95 % bactericidal activity against encapsulated Bacillus anthracis 9602P at 10 ug/ml; assay type: functional
# [30] = Drug uptake in BALB/c mouse liver at 100 ug/ml, iv after 4 to 48 hrs by high resolution beta radiometric imaging analysis; assay type: ADME, organism-based; details: in vivo; summary of the method: as §1
# Bacillus anthracis [31] = experiment: Time required for 50 % bactericidal activity against germinating spore form of Bacillus anthracis 9602P at 10 ug/ml; assay type: functional
# Bacillus anthracis [32] = experiment: Bactericidal activity against Bacillus anthracis 9602P non-germinated spores assessed as colony forming units at 10 ug/ml incubated for 30 mins followed by heating for 30 mins (reference value: 5.28 +/- 0.02 CFU); assay type: functional
# [33] = Ratio of drug level in kidney cortex to muscle in BALB/c mouse at 100 ug/ml, iv after 4 hrs by high resolution beta radiometric imaging analysis; assay type: ADME, organism-based; details: in vivo; summary of the method: as §1
# [34] = Ratio of drug level in liver to muscle in BALB/c mouse at 100 ug/ml, iv after 4 hrs by high resolution beta radiometric imaging analysis; assay type: ADME, organism-based; details: in vivo; summary of the method: as §1
# [35] = Stability assessed as Streptomyces griseus pronase E-mediated compound degradation after 24 hrs by HPLC analysis; assay type: ADME
# [36] = Stability assessed as trypsin (unknown origin)-mediated compound degradation after 24 hrs by HPLC analysis; assay type: ADME; details: human
# Bacillus anthracis [37] = experiment: Time required for 50 % bactericidal activity against encapsulated Bacillus anthracis 9602P at 10 ug/ml; assay type: functional
# [38] = Plasma protein binding in CD1 mouse at 10 uM after 4 hrs by HPLC/MS/MS analysis; assay type: ADME, cell-free; details: read-out: PPB
# Summary of the method: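 Binding was measured by equilibrium dialysis against CD-1 mouse plasma.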
# [39] = Drug excretion in BALB/c mouse urinary bladder at 100ug, iv as bolus administration after 240 mins by liquid scintillation counting; assay type: ADME, organism-based; details: in vivo, 4 h; summary of the method: as §3
# [40] = Drug uptake in BALB/c mouse kidney at 100ug, iv through bolus administration after 30 hrs by RP-HPLC analysis; assay type: ADME, organism-based; details: in vivo
# Summary of the method: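 Kidneys were taken 4 and 30 h after iv tritiated compound and homogenised in 1 N HCl. Homogenates were extracted with methanol/0.1% TFA (4:1), lyophilised 48 h and resuspended in water. Samples ran on C18 RP-HPLC with UV (224, 254 nm) and radioactivity detection. Elution was 10 min isocratic at 20% B, then 20–100% B over 15 min (B: acetonitrile, 0.1% TFA).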
# [41] = Selectivity index, ratio of HD100 for sheep RBC to MIC for Escherichia coli ATCC 25922
# [42] = Selectivity ratio of LC50 for mouse RAW 264.7 cells to ratio of EC50 for germinating spore form of Bacillus anthracis 9602P; assay type: ADME; details: RAW264.7 cells, read-out: Selectivity Index
# Bacillus anthracis [43] = experiment: Time required for 50 % bactericidal activity against nonencapsulated Bacillus anthracis 9602PR at 10 ug/ml; assay type: functional
# [44] = Tmax in BALB/c mouse at 100ug, iv as bolus administration by liquid scintillation counting; assay type: ADME, organism-based; details: in vivo; summary of the method: as §3
molecule,measurement,setting,value
CC(C)[C@@H](CNC(=O)N[C@@H](CCCCN)CNC(=O)N[C@H](CNC(=O)N[C@H](CNC(=O)N[C@@H](CCCCN)CNC(=O)N[C@H](CNC(=O)N[C@@H](CCCCN)CNC(=O)N[C@H](CCC(N)=O)C(C)C)Cc1c[nH]c2ccccc12)C(C)C)Cc1c[nH]c2ccccc12)NC(=O)CCCC[C@@H]1SC[C@@H]2NC(=O)N[C@@H]21,Drug uptake,[1],Active
same,Drug uptake,[2],Active
same,Drug uptake,[3],Active
same,Drug uptake,[4],Active
same,Drug uptake,[5],Active
same,Activity,Bacillus anthracis [6],64.8%
same,Drug uptake,[7],Active
CC(C)[C@@H](CCC(N)=O)NC(=O)NC[C@H](CCCCN)NC(=O)NC[C@H](Cc1c[nH]c2ccccc12)NC(=O)NC[C@H](CCCCN)NC(=O)NC[C@@H](NC(=O)NC[C@H](Cc1c[nH]c2ccccc12)NC(=O)NC[C@H](CCCCN)NC(=O)NC[C@@H](NC(=O)NCCSCC(=O)NCCNC(=O)CSCCNC(=O)N[C@H](CNC(=O)N[C@@H](CCCCN)CNC(=O)N[C@H](CNC(=O)N[C@H](CNC(=O)N[C@@H](CCCCN)CNC(=O)N[C@H](CNC(=O)N[C@@H](CCCCN)CNC(=O)N[C@H](CCC(N)=O)C(C)C)Cc1c[nH]c2ccccc12)C(C)C)Cc1c[nH]c2ccccc12)C(C)C)C(C)C)C(C)C,Activity,Bacillus anthracis [8],Active
same,Activity,Bacillus anthracis [9],Active
same,EC50,Bacillus anthracis [10],0.2 µg/mL
same,EC50,Bacillus anthracis [11],0.5 µg/mL
CC(C)NC(=O)N[C@H](CNC(=O)N[C@@H](CCCCN)CNC(=O)N[C@H](CNC(=O)N[C@H](CCC(=O)N[C@@H](CCCCN)CNC(=O)N[C@H](CNC(=O)N[C@@H](CCCCN)CNC(=O)N[C@H](CCC(N)=O)C(C)C)Cc1c[nH]c2ccccc12)C(C)C)Cc1c[nH]c2ccccc12)C(C)C,Time,Bacillus anthracis [12],75 s
same,Time,Bacillus anthracis [13],120 s
same,Time,Bacillus anthracis [14],45 s
same,EC50,Bacillus anthracis [10],10 µg/mL
same,EC50,Bacillus anthracis [15],8.5 µg/mL
same,EC50,Bacillus anthracis [11],7 µg/mL
Ac-VKWVKWKV-NH2,Stability,[16],Unstable
same,Stability,[17],Unstable
same,Stability,[18],Unstable
CC(C)NC(=O)N[C@H](CNC(=O)N[C@@H](CCCCN)CNC(=O)N[C@H](CNC(=O)N[C@H](CNC(=O)N[C@@H](CCCCN)CNC(=O)N[C@H](CNC(=O)N[C@@H](CCCCN)CNC(=O)N[C@H](CCC(N)=O)C(C)C)Cc1c[nH]c2ccccc12)C(C)C)Cc1c[nH]c2ccccc12)C(C)C,Drug uptake,[19],Active
same,Drug uptake,[20],70%
same,Drug uptake,[21],Active
same,CC50 at 4 h,[22],31.1 µg/mL
same,beta t1/2,[23],1.65 h
same,Drug uptake,[24],Active
same,alphat1/2,[25],3 min
same,Drug excretion,[26],2%
same,Stability,[27],Stable
same,Selectivity Index,[28],8
same,Time,Bacillus anthracis [29],<2 min
same,Drug uptake,[30],Active
same,Time,Bacillus anthracis [31],60 s
same,Activity,Bacillus anthracis [32],5.26 CFU
same,Ratio,[33],10
same,Ratio,[34],10
same,Stability,[35],Stable
same,Stability,[36],Stable
same,Time,Bacillus anthracis [37],30 s
same,Activity,Bacillus anthracis [8],Active
same,"fraction unbound at 4 h, 10 µM",[38],0.01
same,Drug excretion,[39],2%
same,Drug uptake,[40],89%
same,Activity,Bacillus anthracis [9],Active
same,Selectivity Index,[41],8
same,EC50,Bacillus anthracis [10],3.3 µg/mL
same,selectivity ratio,[42],9.5
same,EC50,Bacillus anthracis [15],6 µg/mL
same,Time,Bacillus anthracis [43],35 s
same,Tmax,[44],<= 2 min
same,EC50,Bacillus anthracis [11],3.25 µg/mL

# From ChEMBL document CHEMBL3853326, “Proteolytically Stable Foldamer Mimics of Host-Defense Peptides with Protective Activities in a Murine Model of Bacterial Infection” (J Med Chem, 2016)
